Measurements taken from ChEMBL document CHEMBL3044620, “Cinnamic acid inhibits growth but stimulates production of pathogenesis factors by in vitro cultures of Fusarium oxysporum f.sp. niveum” (2008).

Assays:
[1] = tested on: Fusarium oxysporum f. sp. niveum; test: Stimulation of cellulase activity in Fusarium oxysporum f. sp. niveum at 1600 mg/L measured 7 days post compound treatment by DNS method; assay type: functional
[2] = tested on: Fusarium oxysporum f. sp. niveum; test: Stimulation of pectinase activity in Fusarium oxysporum f. sp. niveum at 1600 mg/L measured 7 days post compound treatment by DNS method (reference value: 0.01 +/- 0.0 U//ml/min); assay type: functional
[3] = tested on: Fusarium oxysporum f. sp. niveum; test: Stimulation of mycotoxin production in Fusarium oxysporum f. sp. niveum at 1600 mg/L measured 7 days post compound treatment by spectrophotometry (reference value: 26.9 +/- 4.9 ug/mL); assay type: functional
[4] = tested on: Fusarium oxysporum f. sp. niveum; test: Growth inhibition of Fusarium oxysporum f. sp. niveum assessed as reduction in sporulation measured 7 days post compound treatment; assay type: functional, organism-based
In short: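 FON was grown 7 days in modified Bilay and Joffe's medium (4.0 g sodium carboxymethyl cellulose, pH 4) with cinnamic acid at 200–1600 mg L-1 or a water control. Broth was diluted 10-5–10-7, and 0.1 mL was spread on PDA and incubated in the dark at 28 °C for 4 days. Colonies were counted and converted to conidia per culture. Three replicates, mean ± SE.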

[5] = tested on: Fusarium oxysporum f. sp. niveum; test: Stimulation of proteinase activity in Fusarium oxysporum f. sp. niveum at 1600 mg/L measured 7 days post compound treatment (reference value: 0.42 +/- 0.2 U//min/ml); assay type: functional
[6] = tested on: Neurospora crassa; test: Growth inhibition of Neurospora crassa assessed as inhibition of mycelial growth at 200 mg/L; assay type: functional; conditions: read-out: GI
[7] = tested on: Fusarium oxysporum f. sp. niveum; test: Growth inhibition of Fusarium oxysporum f. sp. niveum assessed as colony diameter at 1600 mg/L measured 7 days post compound treatment (reference value: 7.0 +/- 0.63 cm); assay type: functional
[8] = tested on: Fusarium oxysporum f. sp. niveum; test: Stimulation of proteinase activity in Fusarium oxysporum f. sp. niveum at 1600 mg/L measured 7 days post compound treatment; assay type: functional
[9] = tested on: Fusarium oxysporum f. sp. niveum; test: Stimulation of amylase activity in Fusarium oxysporum f. sp. niveum at 400 mg/L measured 7 days post compound treatment by DNS method (reference value: 3.7 +/- 0.5 umol/min/ml); assay type: functional
[10] = tested on: Fusarium oxysporum f. sp. niveum; test: Stimulation of cellulase activity in Fusarium oxysporum f. sp. niveum at 1600 mg/L measured 7 days post compound treatment by DNS method (reference value: 0.03 +/- 0.1 umol/min/ml); assay type: functional
[11] = tested on: Fusarium oxysporum f. sp. niveum; test: Growth inhibition of Fusarium oxysporum f. sp. niveum assessed as reduction in conidial germination measured […]; assay type: functional, organism-based
In short: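 Conidia came from a 7-day liquid culture (28 °C), collected by filtration and diluted in sterile water. 0.1 mL was spread on 2% water agar plates containing cinnamic acid (200–1600 mg L-1; water control) and incubated at 28 °C for 3 days. Colonies were counted daily. Three replicate plates per treatment.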

[12] = tested on: Fusarium oxysporum f. sp. niveum; test: Growth inhibition of Fusarium oxysporum f. sp. niveum assessed as inhibition of mycelium dry weight at 1600 mg/L measured 7 days post compound treatment; assay type: functional; conditions: 168 h
In short: (§1)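 Strain NJAUS-1 was grown in 30 mL potato dextrose broth (pH 4.5, HCl), inoculated with a 5 mm plug from a 7-day PDA culture. Flasks were shaken at 170 rpm, 28 °C, for 7 days. Mycelium was filtered and dried at 80 °C for 12 h to constant dry weight. Cinnamic acid was tested at 200–1600 mg L-1; controls received sterile water. Three replicates, mean ± SE.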

[13] = tested on: Fusarium oxysporum f. sp. niveum; test: Stimulation of proteinase activity in Fusarium oxysporum f. sp. niveum at 1600 mg/L measured 7 days post compound treatment by Tseng and Mount method
[14] = tested on: Fusarium oxysporum f. sp. niveum; test: Growth inhibition of Fusarium oxysporum f. sp. niveum assessed as reduction in hyphal growth measured 7 days post compound treatment; assay type: functional, organism-based
[15] = tested on: Fusarium oxysporum f. sp. niveum; test: Growth inhibition of Fusarium oxysporum f. sp. niveum assessed as mycelium dry weight at 1600 mg/L measured 7 days post compound treatment (reference value: 0.22 +/- 0.01 g); assay type: functional; in short: as §1
[16] = tested on: Fusarium oxysporum f. sp. niveum; test: Stimulation of amylase activity in Fusarium oxysporum f. sp. niveum at 1600 mg/L measured 7 days post compound treatment by DNS method (reference value: 3.7 +/- 0.5 umol/min/ml); assay type: functional

With `O=C(O)/C=C/c1ccccc1` [CINNAMIC ACID] the Activity [1] was 2006%, the Activity [2] was 0.052 U/ml/min and the Activity [3] was 13.25 µg/mL. For the same compound, the “growth inhibition (GI)” value [4] was “Dose-dependent effect”, the Activity [5] was 3.21 U/min/ml and the inhibition of growth at 200 µg/mL [6] was 94%. The Activity [7] was 0 cm, the Activity [8] was 760% and the Activity [9] was 5.2 µmol/min/mL. The Activity [10] was 0.33 µmol/min/mL, the “growth inhibition (GI)” value [11] was “Dose-dependent effect” and the inhibition at 1600 µg/mL [12] was 63.3%. For the same compound, the Activity [13] was 760%, the “growth inhibition (GI)” value [14] was “Dose-dependent effect” and the Activity [15] was 0.08 g. The Activity [16] was 4.6 µmol/min/mL.
